Activity calls are given as the source filed them. No cut-off for these calls is given here.
Columns and labels:
MIA PaCa-2 [1] = experiment: Inhibition of chemoresistant human MIAPaCa2 cell proliferation after 48 hrs by MTT assay; type: functional
In short: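 MiaPaCa-2 cells in DMEM with 10% FBS seeded at 15 000/well and left to attach overnight. Medium replaced with fresh medium holding a range of concentrations, or medium alone; gemcitabine control. Incubated 48 h at 37 °C, 5% CO₂, and viable cells measured by MTT. Mean ± SE of three independent experiments.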

MIA PaCa-2 [2] = experiment: Inhibition of DNA synthesis in chemoresistant human MIAPaCa2 cells assessed as incorporation of [3H]thymidine into DNA after 4 hrs by liquid scintillation counting; type: functional
In short: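 MiaPaCa-2 cells seeded at 15 000/well and treated in exponential growth for 4 h, with gemcitabine as comparator. Then labelled with [³H]thymidine (10 μCi/mL) for 6 h at 37 °C, 5% CO₂. Cells harvested and incorporated radioactivity measured by liquid scintillation counting.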

Mus musculus [3] = experiment: Toxicity in nude mouse xenografted with human MIAPaCa2 cells assessed as weight loss at 150 mg/kg, ip administered measured after 3 weeks; settings: in vivo, 504 h
MIA PaCa-2 [4] = experiment: Antitumor activity against human MIAPaCa2 cells xenografted in nude mouse assessed as reduction in tumor volume at 150 mg/kg, ip administered measured after 3 weeks; parameters: scale not given: the % may be the effect or the level left; settings: route intraperitoneal
MIA PaCa-2 [5] = experiment: Induction of apoptosis in chemoresistant human MIAPaCa2 cells assessed as increase in caspase 3/7 activation after 48 hrs […] relative to control; type: functional
MIA PaCa-2 [6] = experiment: Induction of necrosis in chemoresistant human MIAPaCa2 cells assessed as cell membrane damage associated LDH release up to 300 um after 1 hr; type: functional
In short: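 MiaPaCa-2 cells seeded at 15 000/well; 24 h later exposed to compound in DMSO for 1 h. LDH reaction mixture added 1:1 and incubated 10 min at 25 °C. Lysis buffer set as 100% release and medium as 0%. Result is released LDH over total cellular LDH; triplicate.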

MIA PaCa-2 [7] = experiment: Inhibition of Hsp27 protein expression in chemoresistant human MIAPaCa2 cells by alexa fluor 488 staining-based immunofluorescence assay; type: functional, cell-based
In short: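 Treated and untreated MiaPaCa-2 cells fixed in 4% paraformaldehyde and permeabilized with 1% Triton. Incubated with mouse anti-Hsp27 monoclonal (1:500) overnight at 4 °C, blocked in BSA/PBS, then Alexa Fluor 488 secondary (1:750). Nuclei stained with DAPI for imaging.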

MIA PaCa-2 [8] = experiment: Induction of apoptosis in chemoresistant human MIAPaCa2 cells assessed as increase in DNA/histone nucleosome release after 48 hrs by ELISA relative to control; type: functional
In short: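 MiaPaCa-2 cells seeded at 15 000/well for 24 h, then treated or left untreated for 48 h. Cells lysed after centrifugation at 200g. Supernatant put on streptavidin plate with biotin anti-histone and peroxidase anti-DNA antibodies, 2 h at room temperature. After washes, substrate added for 20 min and read at 405 nm. Expressed as fold increase in absorbance over control; triplicate.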

MIA PaCa-2 [9] = experiment: Inhibition of Hsp27 protein expression in chemoresistant human MIAPaCa2 cells after 48 hrs by Western blotting; type: functional, cell-based
In short: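 MiaPaCa-2 cells treated and harvested at 48 h. Lysates loaded at 15 μg protein and blotted with rabbit polyclonal anti-human Hsp27 (1:5000) and vinculin reference (1:2000). Detected by enhanced chemiluminescence and band intensities quantified against untreated control.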

MIA PaCa-2 [10] = experiment: Induction of apoptosis in chemoresistant human MIAPaCa2 cells assessed as increase in caspase 3/7 activation after 48 hrs by […] relative to gemcitabine; type: functional
In short: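 MiaPaCa-2 cells seeded at 15 000/well; 24 h later treated for 48 h, with gemcitabine and no-treatment controls. Apo-ONE homogeneous caspase-3/7 reagent added 1:1 to culture, containing fluorogenic Z-DEVD-R110 substrate. Incubated 30 min at room temperature, then fluorescence read. Triplicate.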

MIA PaCa-2 [11] = experiment: Induction of apoptosis in chemoresistant human MIAPaCa2 cells assessed as increase in cell accumulation at sub-G1/G0 phase after 48 hrs by FACS analysis relative to control; type: functional
In short: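 MiaPaCa-2 cells treated 48 h, with untreated and gemcitabine controls. Cells trypsinized, PBS-washed and fixed overnight at 4 °C in cold 70% ethanol. Treated with RNase (500 μg/mL) and stained with propidium iodide (50 μg/mL). Sub-G1/G0 fraction read by flow cytometry on 10⁶ cells; triplicate.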

MIA PaCa-2 [12] = experiment: Inhibition of Hsp27 mRNA expression in chemoresistant human MIAPaCa2 cells after 24 hrs by RT-PCR analysis; type: functional
In short: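 MiaPaCa-2 cells treated 24 h. Total RNA isolated by TRIzol and reverse-transcribed. SYBR Green real-time PCR run with Hsp27 primers: 45 cycles of 95 °C 5 s, 57 °C 6 s, 72 °C 12 s, followed by a melting curve. Normalized to 18S rRNA; each sample in triplicate.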

Mus musculus [13] = experiment: Toxicity in nude mouse xenografted with human MIAPaCa2 cells assessed as normal growth and behavior at 150 mg/kg, ip administered measured after 3 weeks; settings: in vivo, 504 h
MIA PaCa-2 [14] = experiment: Induction of necrosis in chemoresistant human MIAPaCa2 cells up to 12 hrs by 7-aminoactinomycin D staining-based FACS analysis; type: functional
In short: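 MiaPaCa-2 cells seeded at 500 000 per 6 cm dish and left overnight, then treated or left untreated for 3, 6 and 12 h. Stained with 7-AAD for 15 min at 25 °C, then read immediately by flow cytometry; triplicate.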

COC(=O)c1nc(C#Cc2ccc(C(F)(F)F)cc2)nn1[C@@H]1O[C@H](COC(C)=O)[C@@H](OC(C)=O)[C@H]1OC(C)=O
inhibition (MIA PaCa-2 [1]): inactive

CCCc1ccc(C#Cc2nc(C(N)=O)n([C@@H]3O[C@H](CO)[C@@H](O)[C@H]3O)n2)cc1
inhibition (MIA PaCa-2 [1]): inactive

Nc1ccn([C@@H]2O[C@H](CO)[C@@H](O)C2(F)F)c(=O)n1 [GEMCITABINE]
inhibition (INH) (MIA PaCa-2 [2]): >90%
inhibition (INH) (MIA PaCa-2 [1]): <30%

CCCCCc1ccc(C#Cc2nc(C(=O)OC)n([C@@H]3O[C@H](COC(C)=O)[C@@H](OC(C)=O)[C@H]3OC(C)=O)n2)cc1
inhibition (MIA PaCa-2 [1]): inactive

CCCCCc1ccc(C#Cc2nc(C(N)=O)n(COCCO)n2)cc1
inhibition (MIA PaCa-2 [1]): inactive

CCCCCc1ccc(-c2cn(-c3nc(C(N)=O)n([C@@H]4O[C@H](CO)[C@@H](O)[C@H]4O)n3)nn2)cc1
inhibition (MIA PaCa-2 [1]): inactive

CCCCCc1ccc(-c2nc(C(N)=O)n([C@@H]3O[C@H](CO)[C@@H](O)[C@H]3O)n2)cc1
inhibition (MIA PaCa-2 [1]): inactive

CCCCCc1ccc(C#Cc2nc(C(N)=O)n([C@@H]3O[C@H](CO)[C@@H](O)[C@H]3O)n2)cc1
Activity (Mus musculus [3]): Non-toxic
Activity (MIA PaCa-2 [4]): 50%
fold change (FC) (MIA PaCa-2 [5]): 30
Activity (MIA PaCa-2 [6]): <2%
inhibition (MIA PaCa-2 [2]): inactive
inhibition (MIA PaCa-2 [7]): Active
inhibition (INH) (MIA PaCa-2 [1]): 80%
fold change (FC) (MIA PaCa-2 [8]): 40
inhibition (MIA PaCa-2 [9]): Active
fold change (FC) (MIA PaCa-2 [10]): 12
fold change (FC) (MIA PaCa-2 [11]): 14
inhibition (INH) (MIA PaCa-2 [12]): 80%
Activity (Mus musculus [13]): Non-toxic
Activity (MIA PaCa-2 [14]): <2%

Cc1ccc(C#Cc2nc(C(N)=O)n([C@@H]3O[C@H](CO)[C@@H](O)[C@H]3O)n2)cc1
inhibition (MIA PaCa-2 [1]): inactive

CCCCCC#Cc1nc(C(N)=O)n([C@@H]2O[C@H](CO)[C@@H](O)[C@H]2O)n1
inhibition (MIA PaCa-2 [1]): inactive

NC(=O)c1nc(C#Cc2ccc(C(F)(F)F)cc2)nn1[C@@H]1O[C@H](CO)[C@@H](O)[C@H]1O
inhibition (MIA PaCa-2 [1]): inactive

CCCCCc1ccc(CCc2nc(C(N)=O)n([C@@H]3O[C@H](CO)[C@@H](O)[C@H]3O)n2)cc1
inhibition (MIA PaCa-2 [1]): inactive

CCCCCc1ccc(C#Cc2nc(C(N)=O)nn2[C@@H]2O[C@H](CO)[C@@H](O)[C@H]2O)cc1
inhibition (MIA PaCa-2 [1]): inactive
